Exocytosis inh – blocks lytic granule exocytosis. TALL-104 LAMP-1 surface exposure, flow cytometry; cells stimulated with thapsigargin and PMA. inhibition, % at 10 µM. hit rate 0.66% among 360,000. AID 651702;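 active means inhibition above about 55%, limit read from the data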
Myeloid diff MLP – myeloid differentiation induction; ER-HoxA9 myeloid progenitors, lysozyme-GFP differentiation, flow cytometry; calls only at 10 µM; hit rate 1% among 360,000; AID 624256;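 active means normalized GFP-positive differentiation at or above the plate's own cutoff, the solvent-only control mean plus 3 SD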;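 further: cells exposed to compound for four days before flow analysis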
MC4R barr agon – activates human MC4R beta-arrestin recruitment; hit rate 0.98% among 360,000; activation, % at 8.9 µM; U2OS MC4R beta-arrestin complementation, luminescence; percent of melanotan II response, DMSO zero; AID 540308;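 active means activation above a per-plate cutoff, the mean activation of sample wells on that plate plus 3 SD, cut at about 8% in these data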
Target sequence (P32245 whole entry, looked up): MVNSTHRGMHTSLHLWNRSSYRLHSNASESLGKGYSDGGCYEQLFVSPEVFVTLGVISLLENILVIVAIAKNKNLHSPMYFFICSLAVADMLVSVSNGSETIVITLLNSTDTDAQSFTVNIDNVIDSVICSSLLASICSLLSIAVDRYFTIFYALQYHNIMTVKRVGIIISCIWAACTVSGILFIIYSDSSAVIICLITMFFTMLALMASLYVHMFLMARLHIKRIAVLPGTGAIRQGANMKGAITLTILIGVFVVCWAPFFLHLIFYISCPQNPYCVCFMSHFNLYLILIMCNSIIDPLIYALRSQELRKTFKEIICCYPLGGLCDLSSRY
MC4R antag cAMP – antagonists of human melanocortin 4 receptor (MC4R); P32245; MC4R-expressing cells, MTII-stimulated cAMP, LANCE TR-FRET; inhibition, % at 6.5 µM; hit rate 0.48% among 360,000; AID 540295;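 active means inhibition above its plate's cutoff, the mean of tested wells on that plate plus 3 SD, cut at about 29% in these data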
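Assay system: U2OS-MC4R stable cell line; Also added: Melanotan II; Technique: Eu-cAMP/anti-cAMP TR-FRET, emission 671 nm; Times: 30-min compound, 1-h challenge, 1-h detection, room temperature.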
EBI2 antag – antagonists of human EBI2 receptor | P32249 | EBI2 beta-arrestin recruitment, luminescence, 7a,25-OHC stimulated | hit rate 0.81% among 360,000 | inhibition, % at 5 µM; in the data active means inhibition above about 38%;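 further: enzyme fragment complementation signal reports receptor beta-arrestin coupling in cells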
Target sequence (P32249 whole entry, looked up, the tested form may be a part): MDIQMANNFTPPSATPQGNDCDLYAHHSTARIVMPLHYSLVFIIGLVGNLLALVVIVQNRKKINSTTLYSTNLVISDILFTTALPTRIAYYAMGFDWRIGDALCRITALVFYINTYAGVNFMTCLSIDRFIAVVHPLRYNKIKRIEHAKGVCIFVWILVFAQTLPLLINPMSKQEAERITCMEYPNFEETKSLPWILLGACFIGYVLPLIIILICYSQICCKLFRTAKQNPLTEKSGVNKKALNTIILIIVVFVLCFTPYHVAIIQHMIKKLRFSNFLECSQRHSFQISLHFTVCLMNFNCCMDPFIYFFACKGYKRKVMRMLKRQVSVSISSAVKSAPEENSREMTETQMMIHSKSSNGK
U2OS cAMP counter – U2OS forskolin cAMP inhibition counter-screen | inhibition, % at 6.5 µM | hit rate 26% among 1,600 | AID 602193 | parental U2OS, LANCE TR-FRET | shares compounds with MC4R antag cAMP;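 active means mean inhibition over triplicates above the low-control well mean plus 3 SD, set per campaign, cut at about 13% in these data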;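 further: signal is single emission at 671 nm which falls as cellular cAMP rises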
MC4R cAMP antag – human MC4R cAMP antagonism confirmation; AID 602195; inhibition, % at 6.5 µM; MC4R-expressing cells, MTII-stimulated cAMP, TR-FRET; shares compounds with MC4R antag cAMP; hit rate 27% among 1,600; in the data active means inhibition above about 29%
Of the large screens only hits and unclear results are named; the others gave an inactive call (follow-up assays come after a bar, where shown). In the library only some 3.7% were active in any assay of this set; here they are far more common.

CS(=O)(=O)NN1C(=O)c2ccccc2NC1c1ccccc1O (centres undefined)	none
O=C(Nc1ccccc1Cl)c1c(F)c(F)c(F)c(F)c1F	MC4R antag cAMP 37 | U2OS cAMP counter 49 | MC4R cAMP antag 77
Nc1ccc(S(=O)(=O)Nc2nccc(/C=C/c3ccc([N+](=O)[O-])cc3)n2)cc1	none
COc1cc(Nc2nc3c(N)cc(C(F)(F)F)cc3nc2-c2ccccc2)cc(OC)c1OC	none
COc1ccc(NS(=O)(=O)c2cc(C(=O)N(C)CCc3ccccn3)ccc2Cl)cc1	none
Cc1coc(=N)n1CC(=O)c1ccc(Cl)cc1	none
COC(=O)c1ccc2c(=O)n(Cc3ccco3)c(SCC(=O)Nc3ccccc3Cl)nc2c1	MC4R antag cAMP 29.0 | U2OS cAMP counter inactive | MC4R cAMP antag inactive
CC(C)Cc1nc2oc3c(Cl)ncnc3c2c2c1CCCC2	MC4R antag cAMP 46.2 | U2OS cAMP counter 13.9 | MC4R cAMP antag 31.8
Nc1ccc(-c2cc(-c3ccc(N)cc3)nc(-c3ccccc3)n2)cc1	none
CC(C)(C)c1ccc2c(c1)OC(C(=O)N/N=C\c1ccc(-c3cccc(C(=O)O)c3)o1)CO2 (centres undefined)	MC4R antag cAMP 29 | U2OS cAMP counter inactive | MC4R cAMP antag inactive
Cc1nnc2n(-c3ccccc3)c(=O)c3c4c(sc3n12)CCCC4	MC4R antag cAMP 29.4 | U2OS cAMP counter inactive | MC4R cAMP antag inactive
CC(C)C[C@H](NC(=O)c1[nH]cnc1C(=O)Nc1ccc(CNC(=O)OC(C)(C)C)cc1)C(=O)OCc1ccccc1	MC4R antag cAMP 61 | U2OS cAMP counter 18 | MC4R cAMP antag 37
CSc1ccccc1-c1n[nH]c(=S)o1	MC4R antag cAMP 89.8 | U2OS cAMP counter 49.7 | MC4R cAMP antag 94.0
CCc1nnc(NS(=O)(=O)c2ccc(N/C=C\C(=O)c3cccc(OC)c3)cc2)s1	MC4R antag cAMP 33.8 | U2OS cAMP counter inactive | MC4R cAMP antag inactive
COc1ccc(CCNC(=O)CCc2ccc(OC)cc2)cc1	none
COc1ccc(NC(=O)COC(=O)C2CC(=O)N(c3ccc(C)cc3)C2)cc1 (centres undefined)	MC4R antag cAMP 42 | U2OS cAMP counter inactive | MC4R cAMP antag inactive
COc1ccc(Cl)cc1-c1n[nH]c(=S)o1	MC4R antag cAMP 71.9 | U2OS cAMP counter 45.3 | MC4R cAMP antag 78.0
Cc1onc(-c2ccccc2Cl)c1C(=O)NNC(=O)c1nn(C)cc1Cl	MC4R antag cAMP 36.3 | U2OS cAMP counter inactive | MC4R cAMP antag inactive
CCCNC(=O)c1ccc(N2CCC3(CC2)CC(c2ccccc2)=NO3)c(NC(=O)c2ccco2)c1	MC4R antag cAMP 33 (no result: Myeloid diff MLP) | U2OS cAMP counter inactive | MC4R cAMP antag inactive
O=C(Cc1ccc(Cl)cc1)c1c[nH]c(C(=O)NCc2cccnc2)c1	MC4R antag cAMP 32.2 | U2OS cAMP counter inactive | MC4R cAMP antag inactive
O=C(Oc1ccccc1C(=O)Nc1ccccc1)c1ccc(Br)c([N+](=O)[O-])c1	MC4R antag cAMP 35.8 | U2OS cAMP counter inactive | MC4R cAMP antag inactive
O=C(CCNS(=O)(=O)c1ccccc1)OCc1nnc(-c2ccccc2)o1	none
O=C1C=C(c2cc(F)ccc2F)C[C@@H](c2ccc(Cl)cc2)C1	none
C#CCn1c2ccccc2c(=O)n1CCOc1ccccc1OC	none (no result: MC4R barr agon, MC4R antag cAMP)
O=C(Nc1nc(=O)n(C(=O)C2CC2)s1)c1ccccc1	MC4R antag cAMP 30 | U2OS cAMP counter inactive | MC4R cAMP antag inactive
N=c1n(CCN2CCCCC2)c2ccccc2n1CC(O)c1ccc(Cl)c(Cl)c1 (centres undefined)	none (no result: Myeloid diff MLP)
Cc1ccc(NC(=O)c2cc(N3C(=O)C=CC3=O)ccc2Cl)cc1C	MC4R antag cAMP 57 | U2OS cAMP counter inactive | MC4R cAMP antag inactive
COc1ccc(-c2cc(C(=O)N(C)CC(=O)Nc3cccc(F)c3)c3ccccc3n2)cc1OC	MC4R antag cAMP 30 | U2OS cAMP counter inactive | MC4R cAMP antag inactive
S=c1[nH]nc(-c2cccc(Cl)c2)n1Cc1ccccc1	none
NC(=S)Nc1cccc(F)c1	MC4R antag cAMP 29 | U2OS cAMP counter inactive | MC4R cAMP antag inactive
Cc1ccc(NC(=O)c2cc(NC(=O)c3ccco3)ccc2N2CCOCC2)cc1	Myeloid diff MLP inconclusive
NC(=O)COC(=O)[C@H](Cc1c[nH]c2ccccc12)NC(=O)c1ccc(F)cc1	MC4R antag cAMP 32 | U2OS cAMP counter 14 | MC4R cAMP antag inactive
O=C1NC(CCc2ccccc2)C(=O)N1CCOc1ccccc1 (centres undefined)	none
COc1ccc2cc(C#CC3=CC(=O)C[C@H](c4ccc(F)cc4)C3)ccc2c1	none
O=C(COc1ccc2c(c1)oc(=O)c1ccccc12)NCC1CCC(C(=O)O)CC1 (centres undefined)	none
O=C(CCc1ccccc1)n1nc(-c2ccccc2)nc1NCc1ccco1	MC4R antag cAMP 32.7 | U2OS cAMP counter inactive | MC4R cAMP antag inactive
Cn1c(SCC(=O)NCC2CCCO2)nc2c(c1=O)SCC2 (centres undefined)	none
CC(C)OC(=O)CNc1n[nH]c(=S)[nH]c1=O	MC4R antag cAMP 41 | U2OS cAMP counter inactive | MC4R cAMP antag inactive
O=C1CCCN1c1ccc(S(=O)(=O)Nc2cccnc2)cc1	MC4R antag cAMP 29 | U2OS cAMP counter inactive | MC4R cAMP antag inactive
O=C(NCCc1c[nH]c2ccccc12)c1cnccn1	none
O=C(NC(=S)NCCCN1CCOCC1)c1ccco1	MC4R antag cAMP 28.8 | U2OS cAMP counter inactive | MC4R cAMP antag inactive
CCC1(c2ccccc2)NC(=O)N(CC#N)C1=O (centres undefined)	MC4R antag cAMP 28.8 | U2OS cAMP counter inactive | MC4R cAMP antag inactive
CCCn1c(N)c(N(CCOC)C(=O)CSCC(=O)Nc2ccc(OC)cc2)c(=O)[nH]c1=O	none
COc1ccc(NC(=O)C[C@H]2C(=O)N(c3ccc(Br)cc3)C[C@@H]2c2ccc(OC)cc2)cc1	none
O=C(/C(=C/O)N=Nc1ccccc1)c1ccc(Cl)cc1	MC4R antag cAMP 33.6 | U2OS cAMP counter inactive | MC4R cAMP antag inactive
Cc1ccc(S(=O)(=O)N2CCC(C(=O)Nc3ccc(S(=O)(=O)N4CCCC4)cc3)CC2)cc1C	none
Cc1ccc(-n2nc3c(=S)[nH]nc(C)c3c2C)cc1	MC4R antag cAMP 146 (no result: Myeloid diff MLP) | U2OS cAMP counter 90 | MC4R cAMP antag 147
Cc1ncc(C[n+]2csc(CCO)c2C)c(N)n1	none

Assay outcomes deposited in PubChem BioAssay by several laboratories.
